Experimental data as given in ChEMBL document CHEMBL1127521, “CCK-A-selective tetrapeptides containing lys(N epsilon)-amide residues: favorable in vivo and in vitro effects of N-methylation at the aspartyl residue” (J Med Chem, 1994).
Square brackets hold non-standard residues; d marks the D form. Peptide text beside a SMILES is read from it. * marks the point of attachment. ξ: configuration not given here. Acryloyl(3-(3-pyridyl),E) = O=C(/C=C/c1cccnc1)*; NMeF = CN[C@@H](Cc1ccccc1)C(=O)O; ξW = NC(Cc1c[nH]c2ccccc12)C(=O)O; NMeD = CN[C@@H](CC(=O)O)C(=O)O; X1 = O=C(/C=C/c1ccc(O)cc1)*; X2 = O=C(/C=C/c1cccs1)*; Boc = CC(C)(C)OC(=O)*

What was measured:
Rattus norvegicus = experiment: Compound was evaluated for Appetite suppression, based on intake of liquid diet by food-deprived rats for 1 h following intraperitoneal injection; format: functional; settings: ip
Summary of the method: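 Rats are food-deprived, dosed intraperitoneally, and their liquid diet intake over the following 1 h is measured as the appetite suppression read-out.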

[1] = target: Cholecystokinin A receptor (Cavia porcellus); experiment: In vitro inhibition of [125I]CCK-8 binding to guinea pig pancreas
[2] = target: Cholecystokinin B receptor (Cavia porcellus); experiment: In vitro binding for inhibition of [125I]- Bolton-Hunter-CCK-8 binding in guinea pig cortex
[3] = target: T1, Cholecystokinin receptor type A (Cavia porcellus) (UniProt Q63931); experiment: Percent maximal stimulation of phosphatidylinositol hydrolysis in guinea pig pancreatic acini (CCK-A receptors) relative to CCK-8; format: functional
T1 sequence (whole entry): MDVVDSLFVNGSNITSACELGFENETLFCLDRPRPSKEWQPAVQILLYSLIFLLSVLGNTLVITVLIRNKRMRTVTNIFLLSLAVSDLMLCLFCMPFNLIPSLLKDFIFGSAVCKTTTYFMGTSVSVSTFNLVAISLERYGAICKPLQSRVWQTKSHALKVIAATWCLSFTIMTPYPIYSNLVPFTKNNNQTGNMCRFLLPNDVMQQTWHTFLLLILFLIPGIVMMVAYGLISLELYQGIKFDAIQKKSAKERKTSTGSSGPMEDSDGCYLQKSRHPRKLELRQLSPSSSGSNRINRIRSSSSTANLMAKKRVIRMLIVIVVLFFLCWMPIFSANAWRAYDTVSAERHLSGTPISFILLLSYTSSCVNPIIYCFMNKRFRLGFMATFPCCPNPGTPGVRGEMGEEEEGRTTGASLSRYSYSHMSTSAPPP
Summary of the method: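 Functional CCK-A assay in guinea pig pancreatic acini. Phosphatidylinositol hydrolysis is measured and expressed as percent of the maximal stimulation produced by CCK-8.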

SMILES	ED50 (Rattus norvegicus)	Hydrolysis [3]	also measured
CN(C(=O)[C@H](CCCCNC(=O)/C=C/c1cccs1)NC(=O)[C@H](Cc1c[nH]c2ccccc12)NC(=O)OC(C)(C)C)[C@@H](CC(=O)O)C(=O)N[C@@H](Cc1ccccc1)C(N)=O (Boc-WK(X2)[NMeD]F-NH2) [listing 1 of 2 here]	0.012 µmol/kg		
CN(C(=O)[C@H](CCCCNC(=O)/C=C/c1ccc(O)cc1)NC(=O)[C@H](Cc1c[nH]c2ccccc12)NC(=O)OC(C)(C)C)[C@@H](CC(=O)O)C(=O)N(C)[C@@H](Cc1ccccc1)C(N)=O (Boc-WK(X1)[NMeD][NMeF]-NH2) [listing 1 of 2 here]			IC50 [1]: 9 nM; IC50 [2]: 13600 nM
CN(C(=O)[C@H](CC(=O)O)NC(=O)[C@H](CCCCNC(=O)/C=C/c1cccnc1)NC(=O)C(Cc1c[nH]c2ccccc12)NC(=O)OC(C)(C)C)[C@@H](Cc1ccccc1)C(N)=O (some centres not stated) (Boc-[ξW]K(Acryloyl(3-(3-pyridyl),E))D[NMeF]-NH2)		88%	
CN(C(=O)[C@H](CCCCNC(=O)/C=C/c1cccs1)NC(=O)C(Cc1c[nH]c2ccccc12)NC(=O)OC(C)(C)C)[C@@H](CC(=O)O)C(=O)N(C)[C@@H](Cc1ccccc1)C(N)=O (some centres not stated) (Boc-[ξW]K(X2)[NMeD][NMeF]-NH2)		93%	
CN(C(=O)[C@H](CCCCNC(=O)/C=C/c1cccs1)NC(=O)[C@H](Cc1c[nH]c2ccccc12)NC(=O)OC(C)(C)C)[C@@H](CC(=O)O)C(=O)N(C)[C@@H](Cc1ccccc1)C(N)=O (Boc-WK(X2)[NMeD][NMeF]-NH2) [listing 1 of 2 here]	0.022 µmol/kg		
CN(C(=O)[C@H](CCCCNC(=O)/C=C/c1ccc(O)cc1)NC(=O)[C@H](Cc1c[nH]c2ccccc12)NC(=O)OC(C)(C)C)[C@@H](CC(=O)O)C(=O)N[C@@H](Cc1ccccc1)C(N)=O (Boc-WK(X1)[NMeD]F-NH2) [listing 1 of 2 here]			IC50 [1]: 5 nM; IC50 [2]: 5810 nM
CN(C(=O)[C@H](CCCCNC(=O)/C=C/c1cccnc1)NC(=O)C(Cc1c[nH]c2ccccc12)NC(=O)OC(C)(C)C)[C@@H](CC(=O)O)C(=O)N[C@@H](Cc1ccccc1)C(N)=O (some centres not stated) (Boc-[ξW]K(Acryloyl(3-(3-pyridyl),E))[NMeD]F-NH2)		98%	
CN(C(=O)[C@H](CCCCNC(=O)/C=C/c1cccs1)NC(=O)[C@H](Cc1c[nH]c2ccccc12)NC(=O)OC(C)(C)C)[C@@H](CC(=O)O)C(=O)N(C)[C@@H](Cc1ccccc1)C(N)=O (Boc-WK(X2)[NMeD][NMeF]-NH2) [listing 2 of 2 here]			IC50 [1]: 32 nM; IC50 [2]: 10900 nM
CN(C(=O)[C@H](CCCCNC(=O)/C=C/c1cccs1)NC(=O)C(Cc1c[nH]c2ccccc12)NC(=O)OC(C)(C)C)[C@@H](CC(=O)O)C(=O)N[C@@H](Cc1ccccc1)C(N)=O (some centres not stated) (Boc-[ξW]K(X2)[NMeD]F-NH2)		95%	
CN(C(=O)[C@H](CC(=O)O)NC(=O)[C@H](CCCCNC(=O)/C=C/c1cccs1)NC(=O)C(Cc1c[nH]c2ccccc12)NC(=O)OC(C)(C)C)[C@@H](Cc1ccccc1)C(N)=O (some centres not stated) (Boc-[ξW]K(X2)D[NMeF]-NH2)		84%	
CN(C(=O)[C@H](CCCCNC(=O)/C=C/c1ccc(O)cc1)NC(=O)C(Cc1c[nH]c2ccccc12)NC(=O)OC(C)(C)C)[C@@H](CC(=O)O)C(=O)N[C@@H](Cc1ccccc1)C(N)=O (some centres not stated) (Boc-[ξW]K(X1)[NMeD]F-NH2)		101%	
CN(C(=O)[C@H](CCCCNC(=O)/C=C/c1cccs1)NC(=O)[C@H](Cc1c[nH]c2ccccc12)NC(=O)OC(C)(C)C)[C@@H](CC(=O)O)C(=O)N[C@@H](Cc1ccccc1)C(N)=O (Boc-WK(X2)[NMeD]F-NH2) [listing 2 of 2 here]			IC50 [1]: 35 nM; IC50 [2]: 4577 nM
CN(C(=O)[C@H](CCCCNC(=O)/C=C/c1cccnc1)NC(=O)C(Cc1c[nH]c2ccccc12)NC(=O)OC(C)(C)C)[C@@H](CC(=O)O)C(=O)N(C)[C@@H](Cc1ccccc1)C(N)=O (some centres not stated) (Boc-[ξW]K(Acryloyl(3-(3-pyridyl),E))[NMeD][NMeF]-NH2)		94%	
CN(C(=O)[C@H](CCCCNC(=O)/C=C/c1cccnc1)NC(=O)[C@H](Cc1c[nH]c2ccccc12)NC(=O)OC(C)(C)C)[C@@H](CC(=O)O)C(=O)N[C@@H](Cc1ccccc1)C(N)=O (Boc-WK(Acryloyl(3-(3-pyridyl),E))[NMeD]F-NH2) [listing 1 of 2 here]			IC50 [1]: 41 nM; IC50 [2]: 10400 nM
CN(C(=O)[C@H](CCCCNC(=O)/C=C/c1ccc(O)cc1)NC(=O)C(Cc1c[nH]c2ccccc12)NC(=O)OC(C)(C)C)[C@@H](CC(=O)O)C(=O)N(C)[C@@H](Cc1ccccc1)C(N)=O (some centres not stated) (Boc-[ξW]K(X1)[NMeD][NMeF]-NH2)		91%	
CN(C(=O)[C@H](CC(=O)O)NC(=O)[C@H](CCCCNC(=O)/C=C/c1cccs1)NC(=O)[C@H](Cc1c[nH]c2ccccc12)NC(=O)OC(C)(C)C)[C@@H](Cc1ccccc1)C(N)=O (Boc-WK(X2)D[NMeF]-NH2) [listing 1 of 2 here]	1.4 µmol/kg		
CN(C(=O)[C@H](CC(=O)O)NC(=O)[C@H](CCCCNC(=O)/C=C/c1cccs1)NC(=O)[C@H](Cc1c[nH]c2ccccc12)NC(=O)OC(C)(C)C)[C@@H](Cc1ccccc1)C(N)=O (Boc-WK(X2)D[NMeF]-NH2) [listing 2 of 2 here]			IC50 [1]: 18 nM; IC50 [2]: 731 nM
CN(C(=O)[C@H](CC(=O)O)NC(=O)[C@H](CCCCNC(=O)/C=C/c1cccnc1)NC(=O)[C@H](Cc1c[nH]c2ccccc12)NC(=O)OC(C)(C)C)[C@@H](Cc1ccccc1)C(N)=O (Boc-WK(Acryloyl(3-(3-pyridyl),E))D[NMeF]-NH2) [listing 1 of 2 here]			IC50 [2]: 128 nM
CN(C(=O)[C@H](CCCCNC(=O)/C=C/c1cccnc1)NC(=O)[C@H](Cc1c[nH]c2ccccc12)NC(=O)OC(C)(C)C)[C@@H](CC(=O)O)C(=O)N(C)[C@@H](Cc1ccccc1)C(N)=O (Boc-WK(Acryloyl(3-(3-pyridyl),E))[NMeD][NMeF]-NH2) [listing 1 of 2 here]			IC50 [1]: 50 nM
CN(C(=O)[C@H](CC(=O)O)NC(=O)[C@H](CCCCNC(=O)/C=C/c1cccnc1)NC(=O)[C@H](Cc1c[nH]c2ccccc12)NC(=O)OC(C)(C)C)[C@@H](Cc1ccccc1)C(N)=O (Boc-WK(Acryloyl(3-(3-pyridyl),E))D[NMeF]-NH2) [listing 2 of 2 here]	2.52 µmol/kg		
CN(C(=O)[C@H](CCCCNC(=O)/C=C/c1ccc(O)cc1)NC(=O)[C@H](Cc1c[nH]c2ccccc12)NC(=O)OC(C)(C)C)[C@@H](CC(=O)O)C(=O)N[C@@H](Cc1ccccc1)C(N)=O (Boc-WK(X1)[NMeD]F-NH2) [listing 2 of 2 here]	0.018 µmol/kg		
CN(C(=O)[C@H](CCCCNC(=O)/C=C/c1cccnc1)NC(=O)[C@H](Cc1c[nH]c2ccccc12)NC(=O)OC(C)(C)C)[C@@H](CC(=O)O)C(=O)N[C@@H](Cc1ccccc1)C(N)=O (Boc-WK(Acryloyl(3-(3-pyridyl),E))[NMeD]F-NH2) [listing 2 of 2 here]	0.036 µmol/kg		
CN(C(=O)[C@H](CC(=O)O)NC(=O)[C@H](CCCCNC(=O)/C=C/c1ccc(O)cc1)NC(=O)[C@H](Cc1c[nH]c2ccccc12)NC(=O)OC(C)(C)C)[C@@H](Cc1ccccc1)C(N)=O (Boc-WK(X1)D[NMeF]-NH2)	0.413 µmol/kg		
CN(C(=O)[C@H](CCCCNC(=O)/C=C/c1cccnc1)NC(=O)[C@H](Cc1c[nH]c2ccccc12)NC(=O)OC(C)(C)C)[C@@H](CC(=O)O)C(=O)N(C)[C@@H](Cc1ccccc1)C(N)=O (Boc-WK(Acryloyl(3-(3-pyridyl),E))[NMeD][NMeF]-NH2) [listing 2 of 2 here]	0.016 µmol/kg		
CN(C(=O)[C@H](CCCCNC(=O)/C=C/c1ccc(O)cc1)NC(=O)[C@H](Cc1c[nH]c2ccccc12)NC(=O)OC(C)(C)C)[C@@H](CC(=O)O)C(=O)N(C)[C@@H](Cc1ccccc1)C(N)=O (Boc-WK(X1)[NMeD][NMeF]-NH2) [listing 2 of 2 here]	0.062 µmol/kg		
CN(C(=O)[C@H](CC(=O)O)NC(=O)[C@H](CCCCNC(=O)/C=C/c1ccc(O)cc1)NC(=O)C(Cc1c[nH]c2ccccc12)NC(=O)OC(C)(C)C)[C@@H](Cc1ccccc1)C(N)=O (some centres not stated) (Boc-[ξW]K(X1)D[NMeF]-NH2)		76%	
